# Source: ChEMBL document CHEMBL1140185, “Conjugated chitosan as a novel platform for oral delivery of paclitaxel” (J Med Chem, 2008)
# Tests used:
# Mus musculus [1] = test: Toxicity in human NCI-H358 cells xenografted NCR nu/nu mouse assessed as decrease in body weight at 10 mg/kg, iv; type: organism-based; design: dose 10 mg/kg, route intravenous; conditions: in vivo
# How it was run: (§1)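 Female athymic NCR nu/nu mice (20-25 g), inoculated sc with about 6 × 10^6 NCI-H358 cells. Dosing began at tumors ≥150 mm3: 10 mg/kg/day formulated PTX iv, or conjugate po, every other day for six doses. Saline and LMWC controls. Caliper volumes taken as (1/2)(L × W2), and body weight tracked. n = 8-12; Student's t-test.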
# MDA-MB-231 = test: Anticancer activity against human MDA-MB-231 cells by MTT assay
# SK-OV-3 = test: Anticancer activity against human SKOV3 cells by MTT assay; type: functional, cell-based
# NCI-H358 [2] = test: Antitumor activity against human NCI-H358 cells xenografted NCR nu/nu mouse assessed as suppression of tumor growth at 10 mg/kg, iv; type: functional; how it was run: as §1
# [3] = Half life in ICR mouse at 10 mg/kg, iv; type: ADME, organism-based; design: dose 10 mg/kg, route intravenous; conditions: in vivo
# How it was run: (§2)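 ICR mice (25-30 g). IV arm: 10 mg/kg PTX in cremophor EL/ethanol via tail vein. Oral arm: 5 or 10 mg PTX-equivalent/kg conjugate in 10% DMSO by gavage after a 12 h fast. Retro-orbital blood taken into sodium citrate and spun 800g for 20 min. Plasma extracted with ethyl acetate; free PTX measured by HPLC. Oral bioavailability is relative to 10 mg/kg IV. n = 5.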
# [4] = AUC (0 to 48 hrs) in ICR mouse at 10 mg/kg, iv; type: ADME, organism-based; design: time < 48 hr, dose 10 mg/kg, route intravenous; conditions: plasma; how it was run: as §2
# Mus musculus [5] = test: Bioavailability in ICR mouse at 10 mg/kg, iv; type: ADME, organism-based; conditions: in vivo; how it was run: as §2
# [6] = Drug uptake in tumor of iv dosed C57BL/6 mouse bearing mouse B16F10 cells after 30 mins; type: ADME, organism-based, C57BL6, Neoplasm, B16-F10; conditions: in vivo, 0.5 h
# [7] = Oral bioavailability in cyclosporine A pretreated ICR mouse; type: ADME, organism-based; conditions: in vivo, in the assay text read “in ICR mouse” for “in cyclosporine A pretreated ICR mouse”
# How it was run: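 ICR mice (25-30 g) fasted 12 h, then gavaged with PTX or conjugate (PTX-equivalent). The oral solution included 15 mg/kg cyclosporine A where given. Retro-orbital blood spun at 3000g for 20 min; plasma PTX measured by HPLC. n = 4-5.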
# NCI-H358 [8] = test: Anticancer activity against human NCI-H358 cells by MTT assay; type: functional, cell-based
smiles,measurement,setting,value
CC(=O)O[C@H]1C(=O)[C@@]2(C)[C@H]([C@H](OC(=O)c3ccccc3)[C@]3(O)C[C@H](OC(=O)[C@H](O)[C@@H](NC(=O)c4ccccc4)c4ccccc4)C(C)=C1C3(C)C)[C@]1(OC(C)=O)CO[C@@H]1C[C@@H]2O [PACLITAXEL],Activity,Mus musculus [1],Toxic
same,IC50,MDA-MB-231,3.9 µg/mL
same,IC50,SK-OV-3,4 µg/mL
same,Activity,NCI-H358 [2],80%
same,half-life,[3],33.6 min
same,AUC(0-t) at 48 h,[4],35300 ng·h/mL
same,F,Mus musculus [5],100%
same,Drug uptake,[6],0.5%
same,bioavailability,[7],0.23%
same,IC50,NCI-H358 [8],3.8 µg/mL
